Data on 16 molecules can be found in ChEMBL document CHEMBL1145053, “Stereoselective synthesis and structure-activity relationship of novel ceramide trafficking inhibitors. (1R,3R)-N-(3-hydroxy-1-hydroxymethyl-3-phenylpropyl)dodecanamide and its analogues” (J Med Chem, 2003).

“And” between values parts separate entries of the source, which are not always exact repeats. Identical values can stand only once.

The first experiment has as its system CHO. Put plainly: Inhibitory concentration on de novo synthesis of sphingomyelin (SM) by metabolic labeling of lipids in CHO cells with radioactive serine. In kind it is functional, cell-based. To be noted: Cricetulus griseus. Summed up:
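Compound tested at 0 to 1 μM in serum-free medium containing 0.01% (v/v) DMSO. Subconfluent CHO-K1 monolayers were preincubated at 4 °C for 15 min, then pulsed with L-[14C]serine (0.75 μCi) at 33 °C for 2 h. Labeled SM was separated by TLC, imaged, and normalized to cell protein. IC50 came from […] of a single assay series.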
In the case of `CCCCCCCCCCCCCC(=O)N[C@@H](CO)C[C@@H](O)c1ccccc1`, the IC50 – broadly, the point on the concentration scale where inhibition reaches its midpoint – came to 70 nM.

In the case of `CCCCCCCCCCCCCCCCC(=O)N[C@@H](CO)C[C@@H](O)c1ccccc1`, the IC50 is greater than 1000 nM.

As to `CCCCCCCCCCC(=O)N[C@@H](CO)C[C@@H](O)c1ccccc1`, the IC50 is 110 nM.

For `CCCCCCCCCC(=O)N[C@@H](CO)C[C@@H](O)c1ccccc1`, the IC50 was 300 nM.

For the molecule `CCCCCCCCCCCCCCC(=O)N[C@@H](CO)C[C@@H](O)c1ccccc1`, the IC50 turned out to be 90 nM.

Consider `CCCCCCCCCCCCCCCCCC(=O)N[C@@H](CO)C[C@@H](O)c1ccccc1`, for which the IC50 is greater than 1000 nM.

Consider `CCCCCCCCCCCC(=O)N[C@@H](CO)C[C@@H](O)c1ccccc1`, for which the IC50 is 70 nM.

As for `CCCCCCCCCCCCCCCC(=O)N[C@@H](CO)C[C@@H](O)c1ccccc1`, the IC50 was greater than 1000 nM.

Consider `CCCCCCCCCCCCC(=O)N[C@@H](CO)C[C@@H](O)c1ccccc1`, for which the IC50 was determined as 50 nM.

A further experiment has as its system CHO. The experiment can be described thus: Effect of compound on de novo synthesis of sphingomyelin (SM) by metabolic labeling of lipids in CHO cells with radioactive serine at 1 uM. In kind it is functional, Cricetulus griseus.
Settings: not given
In short, it runs like this: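 CHO-K1 subconfluent monolayers preincubated in serum-free medium with compound at 1 μM, 0.01% (v/v) DMSO, 4 °C for 15 min. L-[14C]serine (0.75 μCi) then added, 33 °C for 2 h. Lipids extracted, TLC-separated, labeled SM quantified by imaging analyzer and normalized to lysate protein. Reported as % of DMSO-only control; mean ± SD, n = 3.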
Take `CCCCCCCCCCCC(=O)N[C@@H](CO)[C@@H](O)[C@@H](O)c1ccccc1`: the “Sphingomyelin synthesis, % of control” value was 57%.

Regarding `CCCCCCCCCCCC(=O)N[C@@H](CO)C[C@@H](OC)c1ccccc1`, the “Sphingomyelin synthesis, % of control” value is 119%.

Turning to `CCCCCCCCCCCC(=O)N[C@@H](CO)[C@H](O)[C@H](O)c1ccccc1`, the “Sphingomyelin synthesis, % of control” value came out at 17%.

With `CCCCCCCCCCCC(=O)N[C@@H](CO)[C@H](O)[C@@H](O)c1ccccc1`, the “Sphingomyelin synthesis, % of control” value is given as 28%.

For the molecule `CCCCCCCCCCCC(=O)N[C@@H](COC)C[C@@H](O)c1ccccc1`, the “Sphingomyelin synthesis, % of control” value was determined as 79%.

On to `CCCCCCCCCCCC(=O)N[C@@H](CO)C[C@@H](O)c1ccccc1`, for which the “Sphingomyelin synthesis, % of control” value was 8.2% and 4%.

As for `CCCCCCCCCCCC(=O)N[C@@H](CO)[C@@H](O)[C@H](O)c1ccccc1`, the “Sphingomyelin synthesis, % of control” value is recorded as 40%.

For the molecule `CCCCCCCCCCCC(=O)N[C@@H](COC)C[C@@H](OC)c1ccccc1`, the “Sphingomyelin synthesis, % of control” value was 130%.
